The text below walks through data of ChEMBL document CHEMBL3734701, “Synthesis and antibacterial activity of 4″-O-(trans-β-arylacrylamido)carbamoyl azithromycin analogs” (2015).

Values after ≈ are worked out from the molar mass of the structure shown. Where only a bound is given, the exact number is not on record here.

What all share (type): functional
Test [1] concerns Staphylococcus aureus. Kind of test: Antibacterial activity against methicillin-susceptible Staphylococcus aureus ATCC 29213 by broth microdilution method. Summed up: (§1)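 MICs measured in vitro by broth microdilution following NCCL recommendations, against a Gram-positive panel of sensitive and resistant strains. Azithromycin and clarithromycin were tested alongside as references.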
For orientation: Dilution methods test growth across graded concentrations, often in twofold steps.

The subject of test [2] is Staphylococcus aureus. Put plainly: Antibacterial activity against clinically isolated penicillin-resistant Staphylococcus aureus by broth microdilution method. Summed up:
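Clinical penicillin-resistant S. aureus isolate, not further characterized, tested in a Gram-positive panel. MIC was measured by broth microdilution following NCCL recommendations, with azithromycin and clarithromycin as references.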

The subject of test [3] is Streptococcus pneumoniae. Put plainly: Antibacterial activity against erythromycin-resistant Streptococcus pneumoniae A22072 expressing mefA gene by broth microdilution method. Summed up:
as §1

Test [4] relates to Streptococcus pneumoniae. Put plainly: Antibacterial activity against erythromycin-susceptible Streptococcus pneumoniae ATCC 49619 by broth microdilution method. Summed up: (§2)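 Broth microdilution MIC following the NCCL-recommended method. Panel of sensitive and resistant Gram-positive strains: S. pyogenes S2 (erythromycin-susceptible clinical isolate), S. aureus ATCC25923 and S. pneumoniae ATCC49619 (erythromycin-susceptible). Azithromycin and clarithromycin were run alongside as references.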

Test [5] deals with Streptococcus pyogenes. Put plainly: Antibacterial activity against clinically isolated erythromycin-susceptible Streptococcus pyogenes S2 by broth microdilution method. A digest of the protocol:
as §2

Test [6] has as its system Streptococcus pneumoniae. Put plainly: Antibacterial activity against erythromycin-resistant Streptococcus pneumoniae AB11 expressing ermB and mefA genes by broth microdilution method. Summed up:
as §1

Test [7] relates to Streptococcus pneumoniae. Put plainly: Antibacterial activity against erythromycin-resistant Streptococcus pneumoniae B1 expressing ermB gene by broth microdilution method. A digest of the protocol:
as §1

Test [8] relates to Staphylococcus aureus. Kind of test: Antibacterial activity against erythromycin-susceptible Staphylococcus aureus ATCC 25923 by broth microdilution method. A digest of the protocol: as §2
The test system of test [9] is Streptococcus pyogenes. Put plainly: Antibacterial activity against clinically isolated erythromycin-resistant Streptococcus pyogenes R2 by broth microdilution method. A digest of the protocol: as §1

Usually MIC stands for the lowest concentration found to suppress growth. For `CC[C@H]1OC(=O)[C@@H](C)[C@H](O[C@@H]2C[C@](C)(OC)[C@H](OC(=O)NNC(=O)/C=C/c3ccc(OC)c(OC)c3)[C@@H](C)O2)[C@H](C)[C@H](O[C@H]2O[C@@H](C)C[C@@H](N(C)C)[C@@H]2O)[C@@](C)(O)C[C@H](C)CN(C)[C@@H](C)[C@H](OC(=O)NCc2ccc(OC)cc2)[C@@]1(C)O`, the MIC in test [1] was 4 µg/mL (≈ 3.45 µM); in [2], 4 µg/mL (≈ 3.45 µM); in [3] it was 0.25 µg/mL (≈ 0.215 µM); in test [4] it was 0.5 µg/mL (≈ 0.431 µM); in test [5], 0.5 µg/mL (≈ 0.431 µM); in test [6], 8 µg/mL (≈ 6.89 µM). Moreover, the MIC in test [7] is 2 µg/mL (≈ 1.72 µM); in test [8], 2 µg/mL (≈ 1.72 µM); in [9], 64 µg/mL (≈ 55.2 µM).

Regarding `CC[C@H]1OC(=O)[C@@H](C)[C@H](O[C@H]2C[C@@](C)(OC)[C@@H](OC(=O)NNC(=O)/C=C/c3ccco3)[C@H](C)O2)[C@@H](C)[C@H](O[C@H]2O[C@@H](C)C[C@@H](N(C)C)[C@@H]2O)[C@@](C)(O)C[C@H](C)CN(C)[C@@H](C)[C@@H]2OC(=O)O[C@@]12C`, the minimum inhibitory concentration (MIC) in [1] came to 8 µg/mL (≈ 8.39 µM); in [2], 4 µg/mL (≈ 4.2 µM); in test [3], 1 µg/mL (≈ 1.05 µM); in test [4] it was 8 µg/mL (≈ 8.39 µM); in [5], 0.25 µg/mL (≈ 0.262 µM); in test [6], 16 µg/mL (≈ 16.8 µM). The minimum inhibitory concentration (MIC) in test [7] is 32 µg/mL (≈ 33.6 µM); in test [8], 2 µg/mL (≈ 2.1 µM); in test [9] it was at least 128 µg/mL.

For the molecule `CC[C@H]1OC(=O)[C@@H](C)[C@H](O[C@@H]2C[C@](C)(OC)[C@H](OC(=O)NNC(=O)/C=C/c3ccc(Cl)cc3)[C@@H](C)O2)[C@H](C)[C@H](O[C@H]2O[C@@H](C)C[C@@H](N(C)C)[C@@H]2O)[C@@](C)(O)C[C@H](C)CN(C)[C@@H](C)[C@H](OC(=O)NCc2ccccc2)[C@@]1(C)O`, the MIC came out at 4 µg/mL (≈ 3.62 µM) in test [1]; 2 µg/mL (≈ 1.81 µM) in test [2]; 0.25 µg/mL (≈ 0.226 µM) in test [3]; 0.5 µg/mL (≈ 0.453 µM) in [4]; 0.5 µg/mL (≈ 0.453 µM) in test [5]; 2 µg/mL (≈ 1.81 µM) in test [6]. The values for the MIC in [7], in test [8] and in test [9] were 4 µg/mL (≈ 3.62 µM), 1 µg/mL (≈ 0.905 µM) and 16 µg/mL (≈ 14.5 µM), respectively.

With `CC[C@H]1OC(=O)[C@@H](C)[C@H](O[C@H]2C[C@@](C)(OC)[C@@H](OC(=O)NNC(=O)/C=C/c3ccc(Cl)cc3)[C@H](C)O2)[C@@H](C)[C@H](O[C@H]2O[C@@H](C)C[C@@H](N(C)C)[C@@H]2O)[C@@](C)(O)C[C@H](C)CN(C)[C@@H](C)[C@@H]2OC(=O)O[C@@]12C`, the MIC in [1] was found to be 8 µg/mL (≈ 8.02 µM); in test [2] it was 8 µg/mL (≈ 8.02 µM); in test [3] it was 0.5 µg/mL (≈ 0.501 µM); in [4], 4 µg/mL (≈ 4.01 µM); in [5], 1 µg/mL (≈ 1 µM); in [6], 8 µg/mL (≈ 8.02 µM). The MIC in test [7] was 8 µg/mL (≈ 8.02 µM); in test [8] it was 8 µg/mL (≈ 8.02 µM); in test [9] it was 32 µg/mL (≈ 32.1 µM).

With `CC[C@H]1OC(=O)[C@@H](C)[C@H](O[C@H]2C[C@@](C)(OC)[C@@H](OC(=O)NNC(=O)/C=C/c3ccccc3OC)[C@H](C)O2)[C@@H](C)[C@H](O[C@H]2O[C@@H](C)C[C@@H](N(C)C)[C@@H]2O)[C@@](C)(O)C[C@H](C)CN(C)[C@@H](C)[C@@H]2OC(=O)O[C@@]12C`, the minimal inhibitory concentration (MIC) in [1] came out at 4 µg/mL (≈ 4.03 µM); in test [2], 8 µg/mL (≈ 8.05 µM); in test [3], 0.25 µg/mL (≈ 0.252 µM); in test [4], 4 µg/mL (≈ 4.03 µM); in test [5], 8 µg/mL (≈ 8.05 µM); in test [6], 2 µg/mL (≈ 2.01 µM). Moreover, the minimal inhibitory concentration (MIC) in test [7] stood at 4 µg/mL (≈ 4.03 µM); in test [8] it was 2 µg/mL (≈ 2.01 µM); in test [9], 64 µg/mL (≈ 64.4 µM).

For the molecule `CC[C@@H]1OC(=O)[C@H](C)[C@@H](O[C@H]2C[C@@](C)(OC)[C@@H](OC(=O)NNC(=O)/C=C/c3ccco3)[C@H](C)O2)[C@@H](C)[C@@H](O[C@@H]2O[C@H](C)C[C@H](N(C)C)[C@H]2O)[C@](C)(O)C[C@@H](C)CN(C)[C@H](C)[C@@H](OC(=O)NCc2ccccc2)[C@]1(C)O`, the MIC in test [1] was found to be 4 µg/mL (≈ 3.77 µM); in test [2], 1 µg/mL (≈ 0.943 µM); in [3] it was 0.12 µg/mL (≈ 0.113 µM); in test [4] it was 0.12 µg/mL (≈ 0.113 µM); in [5], 0.25 µg/mL (≈ 0.236 µM); in [6] it was 8 µg/mL (≈ 7.55 µM). The minimal inhibitory concentration (MIC) in [7] came out at 4 µg/mL (≈ 3.77 µM); in test [8] it was 1 µg/mL (≈ 0.943 µM); in test [9], 64 µg/mL (≈ 60.4 µM).

For the molecule `CC[C@@H]1OC(=O)[C@H](C)[C@@H](O[C@@H]2C[C@](C)(OC)[C@H](O)[C@@H](C)O2)[C@@H](C)[C@@H](O[C@@H]2O[C@H](C)C[C@H](N(C)C)[C@H]2O)[C@](C)(O)C[C@@H](C)CN(C)[C@H](C)[C@@H](O)[C@]1(C)O`, the minimal inhibitory concentration (MIC) is 1 µg/mL (≈ 1.34 µM) in test [1]; 0.12 µg/mL (≈ 0.16 µM) in test [2]; 4 µg/mL (≈ 5.34 µM) in test [3]; 0.03 µg/mL (≈ 0.0401 µM) in [4]; 0.25 µg/mL (≈ 0.334 µM) in [5]; 256 µg/mL (≈ 342 µM) in test [6]. The minimal inhibitory concentration (MIC) was over 128 µg/mL in [7], 0.25 µg/mL (≈ 0.334 µM) in test [8] and at least 128 µg/mL in test [9].

For `CC[C@H]1OC(=O)[C@@H](C)[C@H](O[C@H]2C[C@@](C)(OC)[C@@H](OC(=O)NNC(=O)/C=C/c3ccc(F)cc3)[C@H](C)O2)[C@@H](C)[C@H](O[C@H]2O[C@@H](C)C[C@@H](N(C)C)[C@@H]2O)[C@@](C)(O)C[C@H](C)CN(C)[C@@H](C)[C@@H]2OC(=O)O[C@@]12C`, the minimal inhibitory concentration (MIC) in test [1] is 8 µg/mL (≈ 8.15 µM); in [2], 16 µg/mL (≈ 16.3 µM); in [3], 2 µg/mL (≈ 2.04 µM); in test [4], 16 µg/mL (≈ 16.3 µM); in [5], 0.5 µg/mL (≈ 0.51 µM); in test [6], 16 µg/mL (≈ 16.3 µM). For the same molecule, the figures for the minimum inhibitory concentration (MIC) in test [7], in [8] and in test [9] were 64 µg/mL (≈ 65.2 µM), 2 µg/mL (≈ 2.04 µM) and 64 µg/mL (≈ 65.2 µM), respectively.

Regarding `CC[C@H]1OC(=O)[C@@H](C)[C@H](O[C@H]2C[C@@](C)(OC)[C@@H](OC(=O)NNC(=O)/C=C/c3cc(OC)c(OC)c(OC)c3)[C@H](C)O2)[C@@H](C)[C@H](O[C@H]2O[C@@H](C)C[C@@H](N(C)C)[C@@H]2O)[C@@](C)(O)C[C@H](C)CN(C)[C@@H](C)[C@@H]2OC(=O)O[C@@]12C`, the MIC in test [1] is 16 µg/mL (≈ 15.2 µM); in [2] it was 16 µg/mL (≈ 15.2 µM); in [3], 0.5 µg/mL (≈ 0.475 µM); in [4], 4 µg/mL (≈ 3.8 µM); in test [5], 0.5 µg/mL (≈ 0.475 µM); in [6], 16 µg/mL (≈ 15.2 µM). The MIC in test [7] is 32 µg/mL (≈ 30.4 µM); in test [8] it was 8 µg/mL (≈ 7.6 µM); in test [9], 64 µg/mL (≈ 60.8 µM).

Consider `CC[C@@H]1OC(=O)[C@H](C)[C@@H](O[C@H]2C[C@@](C)(OC)[C@@H](OC(=O)NNC(=O)/C=C/c3ccccc3)[C@H](C)O2)[C@@H](C)[C@@H](O[C@@H]2O[C@H](C)C[C@H](N(C)C)[C@H]2O)[C@](C)(O)C[C@@H](C)CN(C)[C@H](C)[C@@H](OC(=O)NCc2ccccc2)[C@]1(C)O`, for which the minimal inhibitory concentration (MIC) came to 1 µg/mL (≈ 0.934 µM) in [1]; 1 µg/mL (≈ 0.934 µM) in test [2]; 1 µg/mL (≈ 0.934 µM) in test [3]; 0.5 µg/mL (≈ 0.467 µM) in [4]; 0.5 µg/mL (≈ 0.467 µM) in test [5]; 4 µg/mL (≈ 3.74 µM) in test [6]. Also, the minimal inhibitory concentration (MIC) in test [7] worked out at 2 µg/mL (≈ 1.87 µM); in test [8], 0.5 µg/mL (≈ 0.467 µM); in test [9] it was 32 µg/mL (≈ 29.9 µM).

On to `CC[C@H]1OC(=O)[C@@H](C)[C@H](O[C@H]2C[C@@](C)(OC)[C@@H](OC(=O)NNC(=O)/C=C/c3ccc([N+](=O)[O-])cc3)[C@H](C)O2)[C@@H](C)[C@H](O[C@H]2O[C@@H](C)C[C@@H](N(C)C)[C@@H]2O)[C@@](C)(O)C[C@H](C)CN(C)[C@@H](C)[C@@H]2OC(=O)O[C@@]12C`, for which the MIC was 8 µg/mL (≈ 7.94 µM) in test [1]; 16 µg/mL (≈ 15.9 µM) in [2]; 0.5 µg/mL (≈ 0.496 µM) in test [3]; 2 µg/mL (≈ 1.98 µM) in test [4]; 0.25 µg/mL (≈ 0.248 µM) in test [5]; 8 µg/mL (≈ 7.94 µM) in test [6]. In addition, the minimal inhibitory concentration (MIC) is 16 µg/mL (≈ 15.9 µM) in test [7], 2 µg/mL (≈ 1.98 µM) in [8] and at least 128 µg/mL in [9].
